Results collected from several papers.
Each line is one published result; the experiments were not run side by side.

Compound | cell line | observed | mode | method | time | notes | IC50
Cc1cc(NS(=O)(=O)c2ccc(NC(=O)/C(C#N)=C/c3ccc(N4CCCCC4)cc3)cc2)no1 | HSF | cell growth or viability | – | MTT | 48 h | – | > 200 µM
CCC(=CCc1c(O)cc2c(c1O)C(=O)C[C@@H](c1ccc(O)cc1)O2)CC | HeLa | cell growth or viability | – | MTT | 48 h | – | 22.8 µM
CNC(=O)c1cc(Oc2ccc(NC(=O)Nc3ccc(Cl)c(C(F)(F)F)c3)cc2)ccn1 | SNU-449 | cell growth or viability | – | imaging | 72 h | – | 6.37 µM
Cc1ccc(S(=O)(=O)NC(=O)c2cc3ccccc3n2Cc2ccc(C3CC3)c3ccccc23)cc1 | mouse BMDM | IL-1β release | inhibitor | ELISA | – | LPS-stimulated | 2.61 µM
C(=N\Nc1cc(N/N=C/c2cccc3cccnc23)nc(-c2ccccc2)n1)/c1cccc2cccnc12 | BGC-823 | cell growth or viability | – | MTT | 48 h | – | 16.9 µM
COc1cccc2c1C(=O)c1c(O)c3c(c(O)c1C2=O)C[C@@](O)(C(=O)CO)C[C@@H]3O[C@H]1C[C@H](N)[C@H](O)[C@H](C)O1 | H69AR | cell growth or viability | – | MTT | 75 h | – | 22.5 µM
CN1CCC(NC2CCc3[nH]c4c(C(N)=O)ccc(-c5ccccc5Cl)c4c3C2)CC1 (centres unmarked) | BGC-823 | cell growth or viability | – | – | 96 h | – | 0.018 µM
COc1ccc(Nc2ncnc3c2ncn3Cc2ccc(C(=O)Nc3ccccc3N)cc2)cc1 | HEL | cell growth or viability | – | MTT | 72 h | – | 16.8 µM
Cc1cc(NS(=O)(=O)c2ccc(NC(=O)/C(C#N)=C/c3cccnc3)cc2)no1 | HSF | cell growth or viability | – | MTT | 48 h | – | > 200 µM
COc1cnccc1Cn1nc(-c2ccc(CO)o2)c2ccccc21 | CC-LP-1 | cell growth or viability | – | ATP luminescence | – | – | > 46 µM
O=C(CSc1nc2ccccc2s1)N/N=C/c1ccc(OCC(=O)Nc2cccc(Br)c2)cc1 | HEL 299 | cell growth or viability | – | MTS | 72 h | – | > 100 µM
C=CC(=O)N1CCC[C@@H](n2nc(-c3ccc(Oc4ccccc4)cc3)c3c(N)ncnc32)C1 | SU-DHL-6 | cell growth or viability | – | resazurin | 72 h | – | > 0.5 µM
CN(C)CCNC(=O)c1cccn2c(=O)c3cc4ccccc4cc3nc12 | SNU-449 | cell growth or viability | – | imaging | 72 h | – | 36.3 µM
COc1ccc(Nc2ncnc3c2ncn3Cc2ccc(C(=O)NO)cc2)cc1 | NB-4 | cell growth or viability | – | MTT | 72 h | – | 0.87 µM
COc1ccccc1Cn1nc(-c2ccc(CO)o2)c2ccccc21 | CC-LP-1 | cell growth or viability | – | ATP luminescence | – | – | ~46 µM
C(=N\Nc1cc(N/N=C/c2cccc3cccnc23)ncn1)/c1cccc2cccnc12 | BGC-823 | cell growth or viability | – | MTT | 48 h | – | 26.8 µM
NCc1ccc(-c2nn(Cc3ccccn3)c3cccnc23)o1 | CC-LP-1 | cell growth or viability | – | ATP luminescence | – | – | > 46 µM
Cc1cc2c(C(N)=O)cccc2n1-c1nc2c(c(NCc3ccccc3)n1)CCCN2 | KMS-11 | cell growth or viability | – | – | 72 h | – | 1.3 µM

Compound | cell line | observed | mode | method | time | notes | IC50
NCc1ccc(-c2nn(Cc3ccncc3)c3ccccc23)o1 | CC-LP-1 | cell growth or viability | – | ATP luminescence | – | – | > 46 µM
COc1cc([C@@H]2c3cc4c(cc3[C@@H](O[C@@H]3O[C@@H]5CO[C@@H](C)O[C@H]5[C@H](O)[C@H]3O)[C@H]3COC(=O)[C@H]23)OCO4)cc(OC)c1O | HEL 299 | cell growth or viability | – | MTS | 72 h | – | > 10 µM
COc1ncccc1Cn1nc(-c2ccc(CO)o2)c2ccccc21 | CC-LP-1 | cell growth or viability | – | ATP luminescence | – | – | > 46 µM
C(=N\Nc1cc(N/N=C/c2ccc3ccccc3n2)nc(-c2ccccc2)n1)/c1ccc2ccccc2n1 | BGC-823 | cell growth or viability | – | MTT | 48 h | – | 9.12 µM
O=C(NO)c1ccc(Cn2cnc3c(Nc4ccc(Br)cc4F)ncnc32)cc1 | HEL | cell growth or viability | – | MTT | 72 h | – | 2.46 µM
Cc1cc2c(C(=O)O)cccc2n1-c1nc2c(c(NCc3ccccc3)n1)CCCN2 | KMS-11 | cell growth or viability | – | – | 72 h | – | 0.9 µM
O=C(CSc1nc2ccccc2s1)N/N=C/c1ccc(OCC(=O)Nc2cccc(Cl)c2)cc1 | HEL 299 | cell growth or viability | – | MTS | 72 h | – | > 100 µM
Nc1ccccc1NC(=O)c1ccc(Cn2cnc3c(Nc4ccc(Br)cc4F)ncnc32)cc1 | HEL | cell growth or viability | – | MTT | 72 h | – | 17 µM
COc1cccc(Cn2nc(-c3ccc(CO)o3)c3ccccc32)c1 | CC-LP-1 | cell growth or viability | – | ATP luminescence | – | – | > 46 µM
O=C(NO)c1ccc(Cn2cnc3c(Nc4cccc([N+](=O)[O-])c4)ncnc32)cc1 | NB-4 | cell growth or viability | – | MTT | 72 h | – | 0.58 µM
OCc1ccc(-c2nn(Cc3cccnc3)c3ccccc23)o1 | CC-LP-1 | cell growth or viability | – | ATP luminescence | – | – | ~46 µM
O=C(NO)c1ccc(Cn2cnc3c(Nc4ccc(F)c(Cl)c4)ncnc32)cc1 | NB-4 | cell growth or viability | – | MTT | 72 h | – | 2.34 µM
CS(=O)(=O)NCCCCN=C=S | HDFa | cell growth or viability | – | MTT | 24 h | – | 42.9 µM
Nc1ccccc1NC(=O)c1ccc(Cn2cnc3c(Nc4ccc(Cl)cc4)ncnc32)cc1 | HEL | cell growth or viability | – | MTT | 72 h | – | 13 µM
Cc1cc(NS(=O)(=O)c2ccc(NC(=O)/C(C#N)=C/c3ccncc3)cc2)no1 | HSF | cell growth or viability | – | MTT | 48 h | – | > 200 µM
O=C(NO)c1ccc(Cn2cnc3c(Nc4ccc(Cl)cc4)ncnc32)cc1 | NB-4 | cell growth or viability | – | MTT | 72 h | – | 0.41 µM
CNC(=O)c1cc(Oc2ccc(NC(=O)Nc3ccc(Cl)c(C(F)(F)F)c3)cc2)ccn1 | BGC-823 | cell growth or viability | – | MTT | 48 h | – | 6.08 µM
